Experimental data taken from BindingDB's records for doi:10.1021/jm2013198 (Bar-Ilan University, 2012).

Key:
P2Y purinoceptor 6 [1] = biological target: T1, P2Y purinoceptor 6 (Rattus norvegicus, UniProt Q63371); assay: (§1) Agonist activity at rat P2Y purinoceptor 6 expressed in human 1321N1 cells assessed as increase in intracellular calcium concentration by spectrofluorimetry
Summary of the method: (§2)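 1321N1 astrocytoma cells lacking endogenous P2Y receptors, stably transfected with turkey P2Y1, human P2Y2, human P2Y4 or rat P2Y6, grown in DMEM with 5% FBS, penicillin/streptomycin and 500 µg/mL G-418. Fura-2-loaded cell suspensions were exposed at 37 °C in 10 mM Hepes-buffered saline, pH 7.4, with 1 mM CaCl2 and 1 mM MgCl2. Peak [Ca2+]i rise by dual-excitation spectrofluorometry across concentrations; EC50 from curve fits; three experiments on separate days per subtype.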

P2Y purinoceptor 6 [2] = biological target: T1, P2Y purinoceptor 6; assay: as §1; summary of the method: as §2; remark: listed apart in the source
P2Y purinoceptor 1 [3] = biological target: T2, P2Y purinoceptor 1 (Meleagris gallopavo, UniProt P49652); assay: (§3) Agonist activity at turkey P2Y purinoceptor 1 expressed in human 1321N1 cells assessed as increase in intracellular calcium concentration by spectrofluorimetry
T2 sequence (P49652 whole entry): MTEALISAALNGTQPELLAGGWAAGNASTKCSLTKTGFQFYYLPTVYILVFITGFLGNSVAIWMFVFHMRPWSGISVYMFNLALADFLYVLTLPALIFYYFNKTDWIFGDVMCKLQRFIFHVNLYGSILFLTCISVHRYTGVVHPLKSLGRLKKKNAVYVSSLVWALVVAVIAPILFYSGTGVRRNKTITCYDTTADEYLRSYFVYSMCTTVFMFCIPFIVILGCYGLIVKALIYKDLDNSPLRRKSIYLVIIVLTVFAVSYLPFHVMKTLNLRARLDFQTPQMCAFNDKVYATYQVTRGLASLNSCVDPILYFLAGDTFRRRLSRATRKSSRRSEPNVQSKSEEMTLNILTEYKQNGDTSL

P2Y purinoceptor 1 [4] = biological target: T2, P2Y purinoceptor 1; assay: as §3; summary of the method: as §2; remark: listed apart in the source
P2Y purinoceptor 4 [5] = biological target: T3, P2Y purinoceptor 4 (Homo sapiens, UniProt P51582); assay: (§4) Agonist activity at human P2Y purinoceptor 4 expressed in human 1321N1 cells assessed as increase in intracellular calcium concentration by spectrofluorimetry
T3 sequence (P51582 whole entry): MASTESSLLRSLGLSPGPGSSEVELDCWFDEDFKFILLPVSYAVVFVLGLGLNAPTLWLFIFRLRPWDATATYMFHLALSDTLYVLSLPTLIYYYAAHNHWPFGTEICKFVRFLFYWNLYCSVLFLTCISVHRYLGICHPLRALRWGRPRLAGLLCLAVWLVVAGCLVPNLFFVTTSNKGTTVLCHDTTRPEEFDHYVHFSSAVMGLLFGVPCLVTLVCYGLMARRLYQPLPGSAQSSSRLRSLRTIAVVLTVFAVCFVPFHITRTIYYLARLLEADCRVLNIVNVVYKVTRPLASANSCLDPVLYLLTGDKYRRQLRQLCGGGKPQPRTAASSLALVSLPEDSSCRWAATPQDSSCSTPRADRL
Summary of the method: (§5)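 1321N1 astrocytoma cells (no endogenous P2Y receptors) stably expressing hP2Y4, grown in DMEM with 5% FBS, penicillin/streptomycin and 500 μg/mL G-418. Fura-2-loaded cell suspensions; compounds applied at various concentrations, 37 °C, 10 mM Hepes-buffered saline pH 7.4 with 1 mM CaCl2/MgCl2. Peak [Ca2+]i rise by dual-excitation fluorometry gives EC50; UTP reference agonist; three experiments on separate days.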

P2Y purinoceptor 4 [6] = biological target: T3, P2Y purinoceptor 4; assay: as §4; summary of the method: as §5; remark: listed apart in the source
P2Y purinoceptor 2 [7] = biological target: T4, P2Y purinoceptor 2 (Homo sapiens, UniProt P41231); assay: (§6) Agonist activity at human P2Y purinoceptor 2 expressed in human 1321N1 cells assessed as increase in intracellular calcium concentration by spectrofluorimetry; summary of the method: as §2
T4 sequence (P41231 whole entry): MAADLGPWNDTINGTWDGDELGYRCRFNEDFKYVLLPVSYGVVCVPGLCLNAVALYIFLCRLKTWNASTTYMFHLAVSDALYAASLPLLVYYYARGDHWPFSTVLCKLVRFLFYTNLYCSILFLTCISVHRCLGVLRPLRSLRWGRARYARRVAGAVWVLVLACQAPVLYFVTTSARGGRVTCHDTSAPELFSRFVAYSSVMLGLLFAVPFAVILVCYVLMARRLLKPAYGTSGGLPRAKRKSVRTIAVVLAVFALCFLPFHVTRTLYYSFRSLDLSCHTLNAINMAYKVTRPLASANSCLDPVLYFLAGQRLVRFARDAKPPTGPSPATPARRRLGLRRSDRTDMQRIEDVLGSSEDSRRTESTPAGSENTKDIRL

P2Y purinoceptor 2 [8] = biological target: T4, P2Y purinoceptor 2; assay: as §6; remark: listed apart in the source

T1 sequence (Q63371 whole entry): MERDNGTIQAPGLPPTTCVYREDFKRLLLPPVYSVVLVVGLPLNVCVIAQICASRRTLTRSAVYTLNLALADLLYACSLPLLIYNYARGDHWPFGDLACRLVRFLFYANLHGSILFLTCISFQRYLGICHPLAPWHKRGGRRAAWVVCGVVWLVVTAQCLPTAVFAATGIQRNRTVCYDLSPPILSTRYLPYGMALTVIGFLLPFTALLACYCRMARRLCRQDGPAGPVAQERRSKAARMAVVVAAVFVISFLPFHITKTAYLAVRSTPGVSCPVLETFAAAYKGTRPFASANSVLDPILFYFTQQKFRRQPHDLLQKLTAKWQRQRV

| Compound | EC50 (P2Y purinoceptor 6 [1]) | EC50 (P2Y purinoceptor 6 [2]) | EC50 (P2Y purinoceptor 1 [3]) | EC50 (P2Y purinoceptor 1 [4]) | EC50 (P2Y purinoceptor 4 [5]) | EC50 (P2Y purinoceptor 4 [6]) | EC50 (P2Y purinoceptor 2 [7]) | EC50 (P2Y purinoceptor 2 [8]) |
| --- | --- | --- | --- | --- | --- | --- | --- | --- |
| BP(=O)(OC[C@H]1O[C@@H](n2cnc3c(N)ncnc32)[C@H](O)[C@@H]1O)OP(=O)(O)OP(=O)(O)OC[C@H]1O[C@@H](n2cnc3c(N)ncnc32)[C@H](O)[C@@H]1O (some centres undefined) |  |  | 800 nM | 800 nM |  |  |  |  |
| BP(=O)(OP(=O)(O)OC[C@H]1O[C@@H](n2cnc3c(N)ncnc32)[C@H](O)[C@@H]1O)OP(=O)(O)OP(=O)(O)OC[C@H]1O[C@@H](n2cnc3c(N)ncnc32)[C@H](O)[C@@H]1O (some centres undefined) |  |  | 3000 nM | 3000 nM |  |  |  |  |
| BP(=O)(OC[C@H]1O[C@@H](n2ccc(=O)[nH]c2=O)[C@H](O)[C@@H]1O)OP(=O)(O)OP(=O)(O)OP(=O)(O)OC[C@H]1O[C@@H](n2ccc(=O)[nH]c2=O)[C@H](O)[C@@H]1O (some centres undefined) | 36100 nM | 36100 nM |  |  | 9.4 µM | 9.4 µM |  |  |
| BP(=O)(OP(=O)(O)OC[C@H]1O[C@@H](n2ccc(=O)[nH]c2=O)[C@H](O)[C@@H]1O)OP(=O)(O)OP(=O)(O)OC[C@H]1O[C@@H](n2cnc3c(N)ncnc32)[C@H](O)[C@@H]1O (some centres undefined) | 20900 nM | 20900 nM | 500 nM | 500 nM |  |  |  |  |
| BP(=O)(OC[C@H]1O[C@@H](n2cnc3c(N)ncnc32)[C@H](O)[C@@H]1O)OP(=O)(O)OP(=O)(O)OP(=O)(O)OC[C@H]1O[C@@H](n2cnc3c(N)ncnc32)[C@H](O)[C@@H]1O (some centres undefined) |  |  | 1480 nM | 1480 nM |  |  | 25.9 µM | 25.9 µM |

Continued, in another order:

| EC50 (P2Y purinoceptor 6 [1]) | EC50 (P2Y purinoceptor 6 [2]) | EC50 (P2Y purinoceptor 1 [3]) | Compound | EC50 (P2Y purinoceptor 1 [4]) | EC50 (P2Y purinoceptor 4 [5]) | EC50 (P2Y purinoceptor 4 [6]) | EC50 (P2Y purinoceptor 2 [7]) | EC50 (P2Y purinoceptor 2 [8]) |
| --- | --- | --- | --- | --- | --- | --- | --- | --- |
| 720 nM | 720 nM |  | BP(=O)(OC[C@H]1O[C@@H](n2ccc(=O)[nH]c2=O)[C@H](O)[C@@H]1O)OP(=O)(O)OP(=O)(O)OC[C@H]1O[C@@H](n2ccc(=O)[nH]c2=O)[C@H](O)[C@@H]1O (some centres undefined) |  |  |  |  |  |
| 1930 nM | 1930 nM |  | BP(=O)(OP(=O)(O)OC[C@H]1O[C@@H](n2ccc(=O)[nH]c2=O)[C@H](O)[C@@H]1O)OP(=O)(O)OP(=O)(O)OC[C@H]1O[C@@H](n2ccc(=O)[nH]c2=O)[C@H](O)[C@@H]1O (some centres undefined) |  |  |  |  |  |
| 1290 nM | 1290 nM | 6900 nM | BP(=O)(OP(=O)(O)OC[C@H]1O[C@@H](n2cnc3c(N)ncnc32)[C@H](O)[C@@H]1O)OP(=O)(O)OP(=O)(O)OC[C@H]1O[C@@H](n2ccc(=O)[nH]c2=O)[C@H](O)[C@@H]1O (some centres undefined) |  |  |  | 64.2 µM |  |
